# Results: ChEMBL document CHEMBL2424585, “Biological evaluation of hyperforin and its hydrogenated analogue on bacterial growth and biofilm production” (2013)
# Calls of active or inactive are those of the source. The calls are words filed in the database; no cut-off is given here.
# Assays:
# Assay type in all cases: functional
# Staphylococcus aureus [1] = experiment: Antibacterial activity against Staphylococcus aureus ATCC 29213 after 18 hrs by MTT assay; details: ATCC 29213, 18 h
# Method in brief: (§1)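 Broth microdilution MIC per CLSI M7-A6. Serial 2-fold dilutions in cation-adjusted Mueller-Hinton broth (20 mg/L Ca2+, 10 mg/L Mg2+), ranging 16 to 0.25 μg/mL (DMSO stock) or 256 to 0.25 μg/mL (ethanol stock). Inoculum 5 × 10^5 cfu in saline. Incubated 37 °C, 18 h. Growth detected by MTT colour change. MIC = lowest concentration with no visible growth.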
# Staphylococcus aureus [2] = experiment: Antibacterial activity against methicillin-resistant Staphylococcus aureus ATCC 43300 after 18 hrs by MTT assay; details: ATCC 43300, 18 h; method in brief: as §1
# Staphylococcus aureus [3] = experiment: Antibacterial activity against methicillin-resistant Staphylococcus aureus Ig5 clinical isolate after 18 hrs by MTT assay; details: Ig5, 18 h; method in brief: as §1
# Staphylococcus aureus [4] = experiment: Antibacterial activity against Staphylococcus aureus ATCC 25923 after 18 hrs by MTT assay; details: ATCC 25923, 18 h; method in brief: as §1
# Staphylococcus aureus [5] = experiment: Antibacterial activity against Staphylococcus aureus RN4220 after 18 hrs by MTT assay; details: RN4220, 18 h; method in brief: as §1
# Enterococcus faecalis [6] = experiment: Antibacterial activity against Enterococcus faecalis ATCC 29212 after 18 hrs by MTT assay; details: ATCC 29212, 18 h; method in brief: as §1
# Staphylococcus aureus [7] = experiment: Antibacterial activity against Staphylococcus aureus EMRSA-15 after 18 hrs by MTT assay; details: EMRSA-15, 18 h; method in brief: as §1
# Staphylococcus aureus [8] = experiment: Antibacterial activity against Staphylococcus aureus SA1199B after 18 hrs by MTT assay; method in brief: as §1
# Escherichia coli = experiment: Antibacterial activity against Escherichia coli ATCC 25922 after 18 hrs by MTT assay; method in brief: as §1
# Staphylococcus aureus [9] = experiment: Antibacterial activity against Staphylococcus aureus XU212 after 18 hrs by MTT assay; details: XU212, 18 h; method in brief: as §1
# Enterococcus faecalis [10] = experiment: Antibacterial activity against Enterococcus faecalis ATCC 29212 assessed as reduction of microorganisms in biofilm at 25 ug/ml after 18 hrs by XTT assay relative to untreated control; parameters: scale not given: the % may be the effect or the level left
# Method in brief: (§2)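 Mature 24 h biofilms grown in TSB + 2% glucose were PBS-rinsed and exposed to the stated concentration for 18 h at 37 °C with shaking. Metabolic activity was then measured by XTT (1 mg/mL in PBS) with menadione, 2 h at 37 °C in the dark, absorbance 492 nm. Activity is expressed as OD relative to untreated TSB biofilms. Triplicate.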
# Staphylococcus aureus [11] = experiment: Antibacterial activity against methicillin-resistant Staphylococcus aureus ATCC 43300 after 18 hrs by XTT assay
# Method in brief: (§3)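 Mature biofilms grown in TSB + 2% glucose from ~10^5 cfu/mL: 4 h shaken adhesion at 37 °C, medium replaced, then 24 h at 37 °C. Rinsed with PBS, then serial dilutions (150–18.7 or 25–6.25 μg/mL; PEG-200 vehicle for one agent) added for 18 h at 37 °C with shaking. Viability read by XTT–menadione, 2 h dark, 492 nm. MBIC = lowest concentration with no detectable biofilm growth. Triplicate.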
# Staphylococcus aureus [12] = experiment: Antibacterial activity against Staphylococcus aureus ATCC 43300 assessed as reduction of microorganisms in biofilm at 25 ug/ml after 18 hrs by XTT assay relative to untreated control; parameters: scale not given: the % may be the effect or the level left; method in brief: as §2
# Staphylococcus aureus [13] = experiment: Antibacterial activity against Staphylococcus aureus ATCC 29213 assessed as reduction of microorganisms in biofilm at 25 ug/ml after 18 hrs by XTT assay relative to untreated control; parameters: scale not given: the % may be the effect or the level left; method in brief: as §2
# Staphylococcus aureus [14] = experiment: Antibacterial activity against Staphylococcus aureus ATCC 29213 after 18 hrs by XTT assay; method in brief: as §3
# Staphylococcus aureus [15] = experiment: Antibacterial activity against methicillin-resistant Staphylococcus aureus Ig5 clinical isolate assessed as reduction of microorganisms in biofilm at 25 ug/ml after 18 hrs by XTT assay relative to untreated control; parameters: scale not given: the % may be the effect or the level left; method in brief: as §2
# Enterococcus faecalis [16] = experiment: Antibacterial activity against Enterococcus faecalis ATCC 29212 after 18 hrs by XTT assay; method in brief: as §3
# Staphylococcus aureus [17] = experiment: Antibacterial activity against methicillin-resistant Staphylococcus aureus Ig5 clinical isolate after 18 hrs by XTT assay; method in brief: as §3
# Enterococcus faecalis [18] = experiment: Antibacterial activity against Enterococcus faecalis ATCC 29212 assessed as reduction of microorganisms in biofilm at 37.5 ug/ml after 18 hrs by XTT assay relative to untreated control; parameters: scale not given: the % may be the effect or the level left; method in brief: as §2
# Staphylococcus aureus [19] = experiment: Antibacterial activity against Staphylococcus aureus Ig5 assessed as reduction of microorganisms in biofilm at 37.5 ug/mL after 18 hrs by XTT assay relative to untreated control; parameters: scale not given: the % may be the effect or the level left; method in brief: as §2
# Staphylococcus aureus [20] = experiment: Antibacterial activity against methicillin-resistant Staphylococcus aureus Ig5 clinical isolate assessed as reduction of microorganisms in biofilm at 150 ug/ml after 18 hrs by XTT assay relative to untreated control; parameters: scale not given: the % may be the effect or the level left; method in brief: as §2
# Staphylococcus aureus [21] = experiment: Antibacterial activity against Staphylococcus aureus ATCC 29213 assessed as reduction of microorganisms in biofilm at 150 ug/ml after 18 hrs by XTT assay relative to untreated control; parameters: scale not given: the % may be the effect or the level left; method in brief: as §2
# Staphylococcus aureus [22] = experiment: Antibacterial activity against Staphylococcus aureus ATCC 43300 assessed as reduction of microorganisms in biofilm at 37.5 ug/ml after 18 hrs by XTT assay relative to untreated control; parameters: scale not given: the % may be the effect or the level left; method in brief: as §2
Structure (SMILES),MIC (Staphylococcus aureus [1]) [µg/mL],MIC (Staphylococcus aureus [2]) [µg/mL],MIC (Staphylococcus aureus [3]) [µg/mL],MIC (Staphylococcus aureus [4]) [µg/mL],MIC (Staphylococcus aureus [5]) [µg/mL],MIC (Enterococcus faecalis [6]) [µg/mL],MIC (Staphylococcus aureus [7]) [µg/mL],MIC (Staphylococcus aureus [8]) [µg/mL],MIC (Staphylococcus aureus [9]) [µg/mL],MBIC (Staphylococcus aureus [11]) [µg/mL],MBIC (Staphylococcus aureus [14]) [µg/mL],MBIC (Enterococcus faecalis [16]) [µg/mL],MBIC (Staphylococcus aureus [17]) [µg/mL],MIC (Escherichia coli),also measured
CCn1cc(C(=O)O)c(=O)c2cc(F)c(N3CCNCC3)cc21 [NORFLOXACIN],2,4,2,2,1,4,0.5,32,4,–,–,–,–,–,"MIC (Escherichia coli; ATCC 25922, 18 h): 0.12 µg/mL"
C1CCC(NC2CCCCC2)CC1.CC(C)=CCC[C@]1(C)[C@@H](CC=C(C)C)C[C@]2(CC=C(C)C)C(=O)C(CC=C(C)C)=C(O)[C@@]1(C(=O)C(C)C)C2=O,1,1,1,1,–,1,2,2,0.5,25,25,25,25,inactive,Activity (Enterococcus faecalis [10]): 34%; Activity (Staphylococcus aureus [12]): 21%; Activity (Staphylococcus aureus [13]): 45%; Activity (Staphylococcus aureus [15]): 33%
C1CCC(NC2CCCCC2)CC1.CC(C)CCC[C@]1(C)[C@@H](CCC(C)C)C[C@@]2(CCC(C)C)C(=O)[C@]1(C(=O)C(C)C)C(=O)C(CCC(C)C)=C2O [OCTAHYDROHYPERFORIN DICYCLOHEXYLAMMONIUM SALT],4,4,4,4,1,4,–,4,1,37.5,150,37.5,37.5,inactive,Activity (Enterococcus faecalis [18]): 45%; Activity (Staphylococcus aureus [19]): 52%; Activity (Staphylococcus aureus [20]): 45%; Activity (Staphylococcus aureus [21]): 52%; Activity (Staphylococcus aureus [22]): 47%
